Source: ChEMBL document CHEMBL4118209, “Development of autotaxin inhibitors: A series of zinc binding triazoles” (Bioorg Med Chem Lett, 2018)
Values after ≈ are worked out from the molar mass of the structure shown. One block for each compound: values may come before it.

Columns and labels:
[1] = Oral bioavailability in Lewis rat at 1 to 100 mg/kg dosed via gavage after 1.25 to 24 hrs; type: ADME, organism-based; conditions: in vivo
[2] = Equilibrium solubility of compound at pH 6.8 by high-throughput screening method; conditions: buffer
[3] = target: T1, Voltage-gated inwardly rectifying potassium channel KCNH2 (Homo sapiens, UniProt Q12809); assay: Displacement of [3H]dofetilide from human ERG expressed in HEK293 cells after 45 mins by scintillation counting method
T1 sequence (Q12809 whole entry): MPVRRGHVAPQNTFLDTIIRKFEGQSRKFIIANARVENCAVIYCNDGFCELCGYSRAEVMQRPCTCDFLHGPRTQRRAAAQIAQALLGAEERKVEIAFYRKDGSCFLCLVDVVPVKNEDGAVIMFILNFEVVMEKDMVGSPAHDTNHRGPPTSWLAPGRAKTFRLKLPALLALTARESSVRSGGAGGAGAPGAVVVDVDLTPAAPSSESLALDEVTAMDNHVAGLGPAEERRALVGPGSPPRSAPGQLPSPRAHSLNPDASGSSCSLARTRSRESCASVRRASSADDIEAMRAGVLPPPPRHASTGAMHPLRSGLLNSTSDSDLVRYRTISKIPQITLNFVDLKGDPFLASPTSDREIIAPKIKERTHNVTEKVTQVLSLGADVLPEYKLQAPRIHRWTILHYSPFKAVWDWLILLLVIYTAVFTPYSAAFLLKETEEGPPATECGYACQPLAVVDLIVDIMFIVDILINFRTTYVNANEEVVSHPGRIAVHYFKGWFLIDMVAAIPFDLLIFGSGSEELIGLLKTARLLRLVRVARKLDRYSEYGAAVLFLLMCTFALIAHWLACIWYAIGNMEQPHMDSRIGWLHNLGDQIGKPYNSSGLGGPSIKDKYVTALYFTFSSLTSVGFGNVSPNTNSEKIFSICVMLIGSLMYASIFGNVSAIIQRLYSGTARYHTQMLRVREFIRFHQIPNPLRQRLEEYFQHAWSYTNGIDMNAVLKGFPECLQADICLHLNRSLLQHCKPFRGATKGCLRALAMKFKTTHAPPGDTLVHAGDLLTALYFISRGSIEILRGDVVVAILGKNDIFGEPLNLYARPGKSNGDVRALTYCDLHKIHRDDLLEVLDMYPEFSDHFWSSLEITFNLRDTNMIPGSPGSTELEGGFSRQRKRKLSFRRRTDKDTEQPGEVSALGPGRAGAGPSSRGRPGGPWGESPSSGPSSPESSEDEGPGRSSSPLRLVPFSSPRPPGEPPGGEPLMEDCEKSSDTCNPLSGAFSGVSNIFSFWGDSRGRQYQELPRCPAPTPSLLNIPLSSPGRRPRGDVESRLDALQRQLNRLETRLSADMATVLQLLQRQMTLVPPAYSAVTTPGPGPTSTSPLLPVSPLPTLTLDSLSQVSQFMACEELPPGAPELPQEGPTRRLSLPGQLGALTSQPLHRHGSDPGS

[4] = Permeability assessed as drug absorption at 50 ug/ml after 5 hrs by PAMPA; conditions: at 50 µg/mL
Autotaxin [5] = target: T2, Autotaxin (Homo sapiens, UniProt Q13822); assay: Inhibition of ATX (unknown origin) assessed as decrease in choline release
[6] = Intrinsic clearance in Sprague-Dawley rat liver microsomes at 1 uM by HPLC analysis; type: ADME, microsome; conditions: read-out: CLH
[7] = Fraction unbound in human plasma at 5 uM after 2 to 6 hrs by rapid equilibrium dialysis method; type: ADME, cell-free
[8] = target: T1, Voltage-gated inwardly rectifying potassium channel KCNH2; assay: Inhibition of human ERG expressed in CHO-K1 cells at -90 mV holding potential by Qpatch clamp assay
[9] = Half life in Sprague-Dawley rat at 1 mg/kg, iv; type: ADME, organism-based; conditions: in vivo
[10] = Clearance in Sprague-Dawley rat at 1 mg/kg, iv; type: ADME, organism-based; conditions: in vivo
[11] = Volume of distribution at steady state in Sprague-Dawley rat at 1 mg/kg, iv; type: ADME, organism-based; conditions: in vivo, read-out: Vdss
Rattus norvegicus [12] = assay: AUC (0 to infinity) in Sprague-Dawley rat at 10 mg/kg, po; type: ADME, organism-based; parameters: dose 10 mg/kg, time infinity, route oral; conditions: in vivo
[13] = Cmax in Sprague-Dawley rat at 10 mg/kg, po; type: ADME, organism-based; parameters: dose 10 mg/kg, route oral; conditions: in vivo
[14] = Tmax in Sprague-Dawley rat at 10 mg/kg, po; type: ADME, organism-based; conditions: in vivo
[15] = Oral bioavailability in Sprague-Dawley rat at 10 mg/kg; type: ADME, organism-based; conditions: in vivo
Autotaxin [16] = target: T2, Autotaxin; assay: Inhibition of ATX in human serum assessed as reduction in LPA 18:1 levels after 3 hrs by LC-MS/MS analysis
Procedure, shortened: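 Human serum was cleared of coagulated blood by centrifugation (2100g, 10 min, room temperature) and stored at −80 °C. It was incubated with compound (0.5 nM–10 μM) with shaking at 37 °C for 3 h. LPA was extracted into methanol with 30 mM citric acid and LPA 17:0 internal standard (0.5 µM), then quantified by LC-MS/MS (negative-ion MRM). IC50 was obtained by non-linear regression.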

Rattus norvegicus [17] = assay: In vivo inhibition of ATX in Sprague-Dawley rat assessed as reduction in LPA 16:0 levels in serum at 0.3 mg/kg, po measured over 24 hrs by LCMS analysis relative to control; type: functional
Procedure, shortened: (§1)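 Male Sprague-Dawley rats (n = 6 per group) were given compound or vehicle (0.5% methyl cellulose:0.5% Tween80) orally at 5 ml/kg. Tail-vein blood was taken at various times without anticoagulant, held 30 min at room temperature, and spun at 700g for 10 min. Serum was stored at −80 °C. LPA isoforms were measured by LC-MS/MS, and PK/PD was assessed with a link model.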

Rattus norvegicus [18] = assay: In vivo inhibition of ATX in Sprague-Dawley rat assessed as reduction in LPA 18:0 levels in serum at 0.3 mg/kg, po measured over 24 hrs by LCMS analysis relative to control; type: functional; procedure, shortened: as §1
Rattus norvegicus [19] = assay: In vivo inhibition of ATX in Sprague-Dawley rat assessed as reduction in LPA 18:1 levels in serum at 0.3 mg/kg, po measured over 24 hrs by LCMS analysis relative to control; type: functional; procedure, shortened: as §1
Rattus norvegicus [20] = assay: In vivo inhibition of ATX in Sprague-Dawley rat assessed as reduction in LPA 24:4 levels in serum at 0.3 mg/kg, po measured over 24 hrs by LCMS analysis relative to control; type: functional; conditions: in the assay text read “LPA 20:4” for “LPA 24:4”; procedure, shortened: as §1
Rattus norvegicus [21] = assay: In vivo inhibition of ATX in po dosed Sprague-Dawley rat assessed as reduction in LPA 16:0 levels in serum measured over 24 hrs by LCMS analysis; type: functional, organism-based; procedure, shortened: as §1
Rattus norvegicus [22] = assay: In vivo inhibition of ATX in po dosed Sprague-Dawley rat assessed as reduction in LPA 18:0 levels in serum measured over 24 hrs by LCMS analysis; type: functional, organism-based; procedure, shortened: as §1
Rattus norvegicus [23] = assay: In vivo inhibition of ATX in po dosed Sprague-Dawley rat assessed as reduction in LPA 18:1 levels in serum measured over 24 hrs by LCMS analysis; type: functional, organism-based; procedure, shortened: as §1
Rattus norvegicus [24] = assay: In vivo inhibition of ATX in po dosed Sprague-Dawley rat assessed as reduction in LPA 24:4 levels in serum measured over 24 hrs by LCMS analysis; type: functional, organism-based; conditions: in the assay text read “LPA 20:4” for “LPA 24:4”; procedure, shortened: as §1
[25] = Fraction unbound in rat plasma at 5 uM after 2 to 6 hrs by rapid equilibrium dialysis method; type: ADME, cell-free
[26] = Intrinsic clearance in human liver microsomes at 1 uM by HPLC analysis; type: ADME, microsome; conditions: read-out: CLH
[27] = Thermodynamic solubility in FeSSIF; type: physicochemical; conditions: read-out: Therm_solubility

bioavailability [1]: 43 to 83% | solubility thermodynamic [2]: 10 to 11 µg/mL (≈ 20.9 to 23 µM) | Drug absorption [4]: 81%
SMILES: O=C(CCN1CCN(C(=O)OCc2cc(Cl)cc(Cl)c2)CC1)c1ccc2[nH]c(=O)oc2c1
IC50 [3]: 2700 nM

IC50 (Autotaxin [5]): 39 nM | Drug absorption [4]: 35%
SMILES: O=C(CCCc1c[nH]nn1)NC1CCN(C(=O)OCc2ccc(C(F)(F)F)cc2)CC1

Drug absorption [4]: 35%
SMILES: O=C(CCCc1c[nH]nn1)NC1CCN(C(=O)OCc2cc(F)cc(Cl)c2)CC1

IC50 (Autotaxin [5]): 7.7 nM | Drug absorption [4]: 21%
SMILES: N#Cc1cc(Cl)cc(COC(=O)N2CCC(NC(=O)CCCc3c[nH]nn3)CC2)c1

Drug absorption [4]: 89%
SMILES: CN(C(=O)CCCc1c[nH]nn1)C1CCN(C(=O)OCc2cc(Cl)cc(Cl)c2)CC1

IC50 (Autotaxin [5]): 240 nM
SMILES: O=C(CCN1CCN(C(=O)OCC2CCCCC2)CC1)c1ccc2[nH]c(=O)oc2c1

IC50 (Autotaxin [5]): 3.9 nM
SMILES: O=C(OCc1cc(Cl)cc(Cl)c1)N1CC(N2CCN(C(=O)c3ccc4[nH]c(=O)oc4c3)CC2)C1

IC50 (Autotaxin [5]): 8 nM
SMILES: O=C(NCC1(O)CCN(C(=O)OCc2cc(Cl)cc(Cl)c2)CC1)c1ccc2[nH]c(=O)oc2c1

IC50 (Autotaxin [5]): 10 nM
SMILES: O=C(NCCC1CN(C(=O)OCc2cc(Cl)cc(Cl)c2)CCO1)c1ccc2[nH]c(=O)oc2c1 (racemic)

The remaining lines, values behind:

SMILES: O=C(CCCc1c[nH]nn1)NC1CCN(C(=O)OCc2cc(Cl)cc(Cl)c2)CC1
IC50 (Autotaxin [5]): 3.1 nM | Drug absorption [4]: 43% | microsomal CLint at 1 µM [6]: 104 µL/min/mg | fraction unbound at 5 µM [7]: 0.026 | IC50 [8]: 20900 nM | half-life [9]: 5.3 h | clearance [10]: 16 mL/min/kg | Vd [11]: 2.5 L/kg | AUC (Rattus norvegicus [12]): 17 µM·h | Cmax [13]: 2.85 µM | Tmax [14]: 1.3 h | bioavailability [15]: 68% | IC50 (Autotaxin [16]): 9 nM | inhibition in vivo at 0.3 mg/kg (Rattus norvegicus [17]): 70 to 80% | inhibition in vivo at 0.3 mg/kg (Rattus norvegicus [18]): 70 to 80% | inhibition in vivo at 0.3 mg/kg (Rattus norvegicus [19]): 70 to 80% | inhibition in vivo at 0.3 mg/kg (Rattus norvegicus [20]): 70 to 80% | IC50 (Rattus norvegicus [21]): 20 nM | IC50 (Rattus norvegicus [22]): 20 nM | IC50 (Rattus norvegicus [23]): 20 nM | IC50 (Rattus norvegicus [24]): 20 nM | fraction unbound at 5 µM [25]: 0.04 | microsomal CLint at 1 µM [26]: 59 µL/min/mg | solubility thermodynamic [27]: 126 µg/mL (≈ 286 µM)

SMILES: O=C(CCCc1c[nH]nn1)NC1CCN(C(=O)OCc2ccc(Cl)cc2Cl)CC1
Drug absorption [4]: 43%

SMILES: O=C(CCc1c[nH]nn1)NC1CCN(C(=O)OCc2cc(Cl)cc(Cl)c2)CC1
microsomal CLint at 1 µM [6]: 75 µL/min/mg

SMILES: O=C(NCCN1CCN(C(=O)OCc2cc(Cl)cc(Cl)c2)CC1)c1c[nH]c(=O)o1
solubility thermodynamic [2]: 60 µg/mL (≈ 135 µM) | IC50 (Autotaxin [5]): 370 nM | Drug absorption [4]: 35%

SMILES: O=C(NCCC1CCN(C(=O)OCc2cc(Cl)cc(Cl)c2)CC1)c1c[nH]c(=O)o1
solubility thermodynamic [2]: 80 µg/mL (≈ 181 µM) | IC50 (Autotaxin [5]): 86 nM | Drug absorption [4]: 68%

SMILES: CN(CCC1CCN(C(=O)OCc2cc(Cl)cc(Cl)c2)CC1)C(=O)c1c[nH]c(=O)o1
microsomal CLint at 1 µM [6]: 235 µL/min/mg | fraction unbound at 5 µM [7]: 0.005 | half-life [9]: 4.8 h | clearance [10]: 12 mL/min/kg | Vd [11]: 2.2 L/kg | AUC (Rattus norvegicus [12]): 25 µM·h | Cmax [13]: 3.4 µM | Tmax [14]: 2.5 h | bioavailability [15]: 80%

SMILES: CN(CCC1CCN(C(=O)OCc2cc(Cl)cc(Cl)c2)CC1)C(=O)c1c[nH]nn1
IC50 (Autotaxin [5]): 150 nM | Drug absorption [4]: 97% | microsomal CLint at 1 µM [6]: 51 µL/min/mg | IC50 [8]: 8600 nM

SMILES: Cn1cc(CCCC(=O)NC2CCN(C(=O)OCc3cc(Cl)cc(Cl)c3)CC2)nn1
IC50 (Autotaxin [5]): 1370 nM

SMILES: O=C(CCN1CCN(C(=O)OCC2CCCC2)CC1)c1ccc2[nH]c(=O)oc2c1
IC50 (Autotaxin [5]): 170 nM

SMILES: O=C(CCN1CCN(C(=O)OCc2ccccc2)CC1)c1ccc2[nH]c(=O)oc2c1
IC50 (Autotaxin [5]): 130 nM

SMILES: O=C(OCc1cc(Cl)cc(Cl)c1)N1CCC(N2CCN(C(=O)c3ccc4[nH]c(=O)oc4c3)CC2)C1 (racemic)
IC50 (Autotaxin [5]): 18 nM
